According to ChEMBL document CHEMBL1140329, “Control of protein-protein interactions: structure-based discovery of low molecular weight inhibitors of the interactions between Pin1 WW domain and phosphopeptides” (J Med Chem, 2005):
Where a SMILES comes first, the peptide text is derived from it. [ ]: non-standard residue; d: D form. The star is where a group is joined. pT = C[C@@H](OP(=O)(O)O)[C@H](N)C(=O)O; Fmoc = O=C(OCC1c2ccccc2-c2ccccc21)*; Hydrocinnamoyl = O=C(CCc1ccccc1)*; ΔPro = O=C(O)[C@@H]1C=CCN1; Thz = O=C(O)[C@@H]1CSCN1; PhAc = O=C(Cc1ccccc1)*

Biological target: Peptidyl-prolyl cis-trans isomerase NIMA-interacting 1 (Homo sapiens, UniProt Q13526)
Sequence (Q13526 whole entry): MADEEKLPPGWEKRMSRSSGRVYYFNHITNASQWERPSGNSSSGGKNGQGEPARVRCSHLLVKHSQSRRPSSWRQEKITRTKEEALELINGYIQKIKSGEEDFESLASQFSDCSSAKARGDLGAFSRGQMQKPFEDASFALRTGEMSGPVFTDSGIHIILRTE
Experiment: Dissociation constant for human peptidyl-prolyl cis-trans isomerase NIMA-interacting 1
Procedure, shortened: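 15N-labeled Pin1 WW domain (His6-tagged, expressed in E. coli BL21(DE3)) in 25 mM deuterated Tris-HCl pH 6.8, 50 mM NaCl, 5 mM DTT, 2.5 mM EDTA, 10% D2O; 600 MHz 1H-15N HSQC at 293 K. 50 μM protein titrated with ligand 0.025–1 mM final; chemical shift perturbations fitted to a single-site equation for KD.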

| Kd | Structure (SMILES) |
| --- | --- |
| 28 µM | C[C@@H](OP(=O)(O)O)[C@H](NC(=O)CCCc1ccccc1)C(=O)N1CC=C[C@H]1C(N)=O |
| > 2000 µM | NC(=O)[C@@H]1CCCN1C(=O)CCNS(=O)(=O)C(F)(F)F |
| > 2000 µM | NC(=O)[C@@H]1CCCN1C(=O)CCP(=O)(O)O |
| > 2000 µM | NC(=O)[C@@H]1CCCN1C(=O)CC/N=c1\c(O)c(O)c1=O |
| > 2000 µM | NC(=O)[C@@H]1CCCN1C(=O)CCC(=O)O |
| 48 µM | C[C@@H](OP(=O)(O)O)[C@H](NC(=O)CCCCc1ccccc1)C(=O)N1CCC[C@H]1C(N)=O |
| > 2000 µM | NC(=O)[C@@H]1CCCN1C(=O)CCCC(=O)O |
| 30 µM | C[C@@H](OP(=O)(O)O)[C@H](NC(=O)CCCc1ccccc1)C(=O)N1CCC[C@H]1C(N)=O |
| 100 µM | CC(=O)N[C@H](C(=O)N1CCC[C@@H]1C(N)=O)[C@@H](C)OP(=O)(O)O |
| 910 µM | NC(=O)[C@@H]1CCCN1C(=O)[C@H](CCC/N=c1\c(O)c(O)c1=O)NC(=O)OCC1c2ccccc2-c2ccccc21 |
| 540 µM | NC(=O)[C@@H]1CCCN1C(=O)[C@H](CCCCNc1c(O)c(=O)c1=O)NC(=O)OCC1c2ccccc2-c2ccccc21 |
| 38 µM | C[C@@H](OP(=O)(O)O)[C@H](NC(=O)C(c1ccccc1)c1ccccc1)C(=O)N1CCC[C@H]1C(N)=O |
| 420 µM | CC(=O)N[C@H](C(=O)N1C[C@@H](F)C[C@H]1C(N)=O)[C@@H](C)OP(=O)(O)O |
| 5 µM | C[C@@H](OP(=O)(O)O)[C@H](NC(=O)CCC(C)(c1ccc(O)cc1)c1ccc(O)cc1)C(=O)N1CC=C[C@H]1C(N)=O |
| > 2000 µM | CC(=O)N[C@@H](CCC(=O)O)C(=O)N1CCC[C@H]1C(N)=O (Ac-Glu-Pro-NH2) |
| 400 µM | CC(=O)N[C@H](C(=O)N1CSC[C@H]1C(N)=O)[C@@H](C)OP(=O)(O)O (Ac-[pT]-[Thz]-NH2) |
| 18 µM | CC(=O)N[C@H](C(=O)N1CC=C[C@H]1C(N)=O)[C@@H](C)OP(=O)(O)O (Ac-[pT]-[ΔPro]-NH2) |
| 15 µM | C[C@@H](OP(=O)(O)O)[C@H](NC(=O)OCC1c2ccccc2-c2ccccc21)C(=O)N1CCC[C@H]1C(N)=O (Fmoc-[pT]-Pro-NH2) |
| 66 µM | C[C@@H](OP(=O)(O)O)[C@H](NC(=O)OCC1c2ccccc2-c2ccccc21)C(=O)N1CC=C[C@H]1C(N)=O (Fmoc-[pT]-[ΔPro]-NH2) |
| 32 µM | C[C@@H](OP(=O)(O)O)[C@H](NC(=O)CCc1ccccc1)C(=O)N1CCC[C@H]1C(N)=O (Hydrocinnamoyl-[pT]-Pro-NH2) |
| 35 µM | C[C@@H](OP(=O)(O)O)[C@H](NC(=O)Cc1ccccc1)C(=O)N1CCC[C@H]1C(N)=O (PhAc-[pT]-Pro-NH2) |
| 160 µM | CC(=O)N[C@H](C(=O)N1CCC1C(N)=O)C(C)OP(=O)(O)O (single isomer, unassigned) |
| 36 µM | CC(=O)N[C@H](C(=O)N1CC(F)CC1C(N)=O)[C@@H](C)OP(=O)(O)O (single isomer, unassigned) |
| 800 µM | CC(=O)N[C@H](C(=O)N1CC(O)CC1C(N)=O)[C@@H](C)OP(=O)(O)O (single isomer, unassigned) |
| 140 µM | CC(=O)N[C@H](C(=O)N1CCCCC1C(N)=O)C(C)OP(=O)(O)O (single isomer, unassigned) |
